Measurements as given in ChEMBL document CHEMBL4813987, “Membrane active 7-thiazoxime quinolones as novel DNA binding agents to decrease the genes expression and exert potent anti-methicillin-resistant Staphylococcus aureus activity” (Eur J Med Chem, 2021).
Calls of active or inactive are those of the source. The calls are words filed in the database; no cut-off is given here.

Experiments:
Pseudomonas aeruginosa [1] = assay: Antibacterial activity against Pseudomonas aeruginosa ATCC 27853 assessed as reduction in microbial growth by two fold microdilution method; format: functional
Pseudomonas aeruginosa [2] = assay: Antibacterial activity against Pseudomonas aeruginosa assessed as reduction in microbial growth by two fold microdilution method; format: functional
Klebsiella pneumoniae [3] = assay: Antibacterial activity against Klebsiella pneumonia assessed as reduction in microbial growth by two fold microdilution method; format: functional
Staphylococcus aureus [4] = assay: Antibacterial activity against Staphylococcus aureus assessed as reduction in microbial growth by two fold microdilution method; format: functional
How it was run: (§1)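 MIC determined by the standard two-fold broth micro-dilution assay, with norfloxacin and ciprofloxacin as reference agents.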

Escherichia coli [5] = assay: Antibacterial activity against Escherichia coli ATCC 25922 assessed as reduction in microbial growth by two fold microdilution method; format: functional
Acinetobacter baumannii = assay: Antibacterial activity against Acinetobacter baumannii assessed as reduction in microbial growth by two fold microdilution method; format: functional
Staphylococcus aureus [6] = assay: Antibacterial activity against Staphylococcus aureus ATCC 29213 assessed as reduction in microbial growth by two fold microdilution method; format: functional
Staphylococcus aureus [7] = assay: Antibacterial activity against Staphylococcus aureus ATCC 25923 assessed as reduction in microbial growth by two fold microdilution method; format: functional
Escherichia coli [8] = assay: Antibacterial activity against Escherichia coli assessed as reduction in microbial growth by two fold microdilution method; format: functional
Enterococcus faecalis = assay: Antibacterial activity against Enterococcus faecalis assessed as reduction in microbial growth by two fold microdilution method; format: functional
Staphylococcus aureus [9] = assay: Antibacterial activity against methicillin-resistant Staphylococcus aureus assessed as reduction in bacterial growth at 50 to 300 ug/ml measured after 14 passages; format: functional, organism-based; conditions: dose 50-300 µg/ml
Staphylococcus aureus [10] = assay: Antibacterial activity against methicillin-resistant Staphylococcus aureus assessed as reduction in microbial growth by two fold microdilution method; format: functional; how it was run: as §1
Staphylococcus aureus [11] = assay: Potency index, ratio of norfloxacin MIC to test compound MIC for antibacterial activity against methicillin-resistant Staphylococcus aureus assessed as reduction in microbial growth by two fold microdilution method; format: functional
Staphylococcus aureus [12] = assay: Potency index, ratio of norfloxacin MIC to test compound MIC for antibacterial activity against Staphylococcus aureus ATCC 29213 assessed as reduction in microbial growth by two fold microdilution method; format: functional
Escherichia coli [13] = assay: Antibacterial activity against Escherichia coli in presence of ciprofloxacin (reference value: 0.25 ug/ml); format: functional
DNA [14] = assay: Competitive binding affinity to methicillin-resistant Staphylococcus aureus DNA assessed as DNA intercalation by AO staining based assay; format: nucleic-acid assay
How it was run: (§2)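 Competitive displacement on MRSA DNA, recorded by fluorescence in 1.0 cm quartz cells. For the AO–DNA complex, emission at 537 nm followed with increasing compound concentration. For the DAPI–DNA complex, DAPI fluorescence followed with increasing compound concentration.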

[15] = Hemolytic activity in human RBC incubated for 4 hrs by microscopic analysis relative to control; format: ADME, cell-based, Erythrocyte; conditions: red blood cells (erythrocytes), read-out: Activity
How it was run: (§3)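 Processed red blood cells incubated with various compound concentrations (multiples of MIC) for 4 h at 37 °C in PBS; 1% Triton X-100 as positive control, PBS blank, saline control; hemolysis rate determined and cell integrity inspected by microscopy.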

DNA [16] = assay: Competitive binding affinity to methicillin-resistant Staphylococcus aureus DNA assessed as DNA intercalation by DAPI staining based assay; format: nucleic-acid assay; how it was run: as §2
[17] = molecular target: T1, DNA gyrase (Staphylococcus aureus) (UniProt P0A0K8+P20831); assay: Binding affinity to DNA gyrase in methicillin-resistant Staphylococcus aureus assessed as decrease in femB gene expression after 3 hrs by RT-PCR method
T1 sequence (P0A0K8 2-644 limits assumed): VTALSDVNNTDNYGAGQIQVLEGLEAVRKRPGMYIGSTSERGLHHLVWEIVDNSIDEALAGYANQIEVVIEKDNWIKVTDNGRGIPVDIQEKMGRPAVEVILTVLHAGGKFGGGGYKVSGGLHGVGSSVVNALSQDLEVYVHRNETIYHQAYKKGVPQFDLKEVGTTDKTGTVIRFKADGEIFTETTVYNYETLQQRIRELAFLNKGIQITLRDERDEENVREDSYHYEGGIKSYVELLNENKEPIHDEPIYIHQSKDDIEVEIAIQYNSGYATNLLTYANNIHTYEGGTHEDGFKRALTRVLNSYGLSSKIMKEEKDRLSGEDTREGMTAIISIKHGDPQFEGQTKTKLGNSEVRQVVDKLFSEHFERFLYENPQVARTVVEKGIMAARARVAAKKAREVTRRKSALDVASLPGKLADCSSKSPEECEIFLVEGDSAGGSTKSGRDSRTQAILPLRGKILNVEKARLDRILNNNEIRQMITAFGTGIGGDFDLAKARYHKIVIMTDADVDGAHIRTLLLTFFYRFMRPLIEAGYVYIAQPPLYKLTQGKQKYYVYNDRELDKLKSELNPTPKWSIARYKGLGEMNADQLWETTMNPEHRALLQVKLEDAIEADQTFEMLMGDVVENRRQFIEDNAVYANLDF
T1 sequence (P20831 whole entry partner): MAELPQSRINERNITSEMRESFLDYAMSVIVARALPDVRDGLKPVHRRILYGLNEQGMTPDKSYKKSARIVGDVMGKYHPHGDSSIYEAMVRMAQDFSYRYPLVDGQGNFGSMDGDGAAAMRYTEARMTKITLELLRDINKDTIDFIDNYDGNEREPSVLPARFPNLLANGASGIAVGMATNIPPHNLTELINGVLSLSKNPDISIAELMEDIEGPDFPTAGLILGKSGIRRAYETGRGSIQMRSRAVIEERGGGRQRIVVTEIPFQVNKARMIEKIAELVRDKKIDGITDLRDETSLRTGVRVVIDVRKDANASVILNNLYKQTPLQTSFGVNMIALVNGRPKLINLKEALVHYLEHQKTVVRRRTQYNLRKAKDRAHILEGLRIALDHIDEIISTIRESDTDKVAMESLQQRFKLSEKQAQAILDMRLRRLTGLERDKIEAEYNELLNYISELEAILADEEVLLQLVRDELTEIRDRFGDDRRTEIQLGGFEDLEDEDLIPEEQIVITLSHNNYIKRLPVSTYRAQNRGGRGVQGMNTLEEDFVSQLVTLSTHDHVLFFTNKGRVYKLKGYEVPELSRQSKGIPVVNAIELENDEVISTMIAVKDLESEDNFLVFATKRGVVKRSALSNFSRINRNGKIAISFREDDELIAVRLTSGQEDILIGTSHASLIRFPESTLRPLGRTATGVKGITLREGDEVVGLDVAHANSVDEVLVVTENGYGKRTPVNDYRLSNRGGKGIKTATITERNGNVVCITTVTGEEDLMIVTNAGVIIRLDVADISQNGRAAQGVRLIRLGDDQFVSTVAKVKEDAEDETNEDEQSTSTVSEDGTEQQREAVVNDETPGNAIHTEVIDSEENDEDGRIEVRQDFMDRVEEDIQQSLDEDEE

Staphylococcus aureus [18] = assay: Synergistic antibacterial activity against methicillin-resistant Staphylococcus aureus assessed as fractional inhibitory concentration index in presence of ciprofloxacin; format: functional
How it was run: (§4)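 MIC of the test compound and of ciprofloxacin determined alone and in combination against each strain. FIC index = (MIC of A combined / MIC of A alone) + (MIC of B combined / MIC of B alone). FIC index ≤0.5 scored synergy, >0.5–2 additivity, >2 antagonism.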

Staphylococcus aureus [19] = assay: Additive antibacterial activity against Staphylococcus aureus ATCC 25923 assessed as fractional inhibitory concentration index in presence of ciprofloxacin; format: functional
[20] = Hemolytic activity in human RBC at 64 times MIC incubated for 4 hrs by microscopic analysis relative to control; format: ADME, cell-based, Erythrocyte; conditions: red blood cells (erythrocytes), read-out: Activity; how it was run: as §3
DNA [21] = assay: Binding affinity to methicillin-resistant Staphylococcus aureus DNA assessed as conformational changes in DNA duplex by UV spectroscopy; format: nucleic-acid assay
How it was run: (§5)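 Genomic DNA isolated from MRSA titrated with the compound. UV absorption spectra recorded in 1.0 cm quartz cells, and the binding constant derived from an equation and plot of the spectral data.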

Staphylococcus aureus [22] = assay: Antibacterial activity against methicillin-resistant Staphylococcus aureus assessed as reduction in bacterial growth at 20 to 140 ug/ml measured after 16 passages; format: functional, organism-based; conditions: dose 20-140 µg/ml
Staphylococcus aureus [23] = assay: Bactericidal activity against methicillin-resistant Staphylococcus aureus assessed as increase in sterilization rate at 2 ug/ml measured at 6 hrs by time kill assay; format: functional, organism-based; conditions: dose 2.0 µg/ml
How it was run: (§6)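 Time-kill kinetics: MRSA exposed to the compound at several concentrations, with ciprofloxacin as positive control. Sterilization rate followed over time up to 6 h.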

Cell membrane [24] = assay: Induction of inner membrane disruption in methicillin-resistant Staphylococcus aureus assessed as decrease in green fluorescence intensity at 4 times MIC measured by calcein-AM dye based fluorescence analysis
How it was run: (§7)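 MRSA treated at 1–4 × MIC and stained with propidium iodide and calcein-AM. Fluorescence intensity measured on a spectrofluorimeter. Dual-stain cells imaged by fluorescence microscopy, scoring red (PI) and green (calcein) cells.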

[25] = molecular target: T1, DNA gyrase (Staphylococcus aureus); assay: Binding affinity to DNA gyrase in methicillin-resistant Staphylococcus aureus assessed as decrease in gyrB gene expression after 3 hrs by RT-PCR method
Cell membrane [26] = assay: Induction of inner membrane permeabilization in methicillin-resistant Staphylococcus aureus by propidium iodide staining based fluorescence microscopic analysis; how it was run: as §7
Staphylococcus aureus [27] = assay: Antibacterial activity against Staphylococcus aureus ATCC 25923 in presence of ciprofloxacin (reference value: 0.25 ug/ml); format: functional; how it was run: as §4
HEK-293T = assay: Cytotoxicity against human HEK293T cells assessed as increase in cell survival incubated for 24 hrs by MTT assay relative to control; format: cell-based
How it was run: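 LO2 hepatocytes and 293T cells exposed to compound for 24 h; viability by colorimetric MTT proliferation assay, expressed as survival rate versus untreated cells.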

Klebsiella pneumoniae [28] = assay: Synergistic antibacterial activity against Klebsiella pneumonia assessed as fractional inhibitory concentration index in presence of ciprofloxacin; format: functional
Cell membrane [29] = assay: Induction of inner membrane permeabilization in methicillin-resistant Staphylococcus aureus assessed as decrease in fluorescence intensity at 4 times MIC measured by calcein-AM dye based fluorescence analysis
DNA [30] = assay: Binding affinity to methicillin-resistant Staphylococcus aureus DNA assessed as maximum absorbance peak at 260 nm by UV spectroscopy; format: nucleic-acid assay; how it was run: as §5
Staphylococcus aureus [31] = assay: Antibacterial activity against methicillin-resistant Staphylococcus aureus assessed as reduction in bacterial growth at 20 to 140 ug/ml measured after 16 passages in presence of ciprofloxacin; format: functional, organism-based; conditions: dose 20-140 µg/ml
Cell membrane [32] = assay: Induction of membrane depolarization in methicillin-resistant Staphylococcus aureus at MIC by DiSC35 dye-based fluorescence assay; conditions: TDE = time-dependent effect
How it was run: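 Cytoplasmic membrane potential of MRSA probed with the fluorescent dye diSC35. Cells treated at MIC, and fluorescence intensity recorded over time against untreated cells.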

Cell membrane [33] = assay: Induction of inner membrane disruption in methicillin-resistant Staphylococcus aureus assessed as increase in red fluorescence intensity at 4 times MIC measured by calcein-AM dye based fluorescence analysis; how it was run: as §7
Erythrocyte = assay: Hemolytic activity in human RBC at 16 times MIC incubated for 4 hrs by microscopic analysis; format: ADME, cell-based; how it was run: as §3
Staphylococcus aureus [34] = assay: Antibacterial activity against methicillin-resistant Staphylococcus aureus in presence of ciprofloxacin (reference value: 0.25 ug/ml); format: functional; how it was run: as §4
Klebsiella pneumoniae [35] = assay: Antibacterial activity against Klebsiella pneumonia in presence of ciprofloxacin (reference value: 0.25 ug/ml); format: functional
[36] = molecular target: T1, DNA gyrase (Staphylococcus aureus); assay: Binding affinity to DNA gyrase in methicillin-resistant Staphylococcus aureus assessed as decrease in mecA gene expression after 3 hrs by RT-PCR method
Staphylococcus aureus [37] = assay: Bactericidal activity against methicillin-resistant Staphylococcus aureus assessed as increase in sterilization rate at 4 ug/ml measured at 4 hrs by time kill assay; format: functional, organism-based; conditions: dose 4.0 µg/ml; how it was run: as §6
Escherichia coli [38] = assay: Synergistic antibacterial activity against Escherichia coli assessed as fractional inhibitory concentration index in presence of ciprofloxacin; format: functional
DNA [39] = assay: Binding affinity to methicillin-resistant Staphylococcus aureus DNA assessed as compound-DNA complex formation by UV spectroscopy; format: nucleic-acid assay; how it was run: as §5

CCn1cc(C(=O)O)c(=O)c2cc(F)c(N3CCN(C/C(=N\OC)c4nccs4)CC3)cc21
MIC (Pseudomonas aeruginosa [1]): 8 µg/mL | MIC (Pseudomonas aeruginosa [2]): 0.25 µg/mL | MIC (Klebsiella pneumoniae [3]): 256 µg/mL | MIC (Staphylococcus aureus [4]): 2 µg/mL | MIC (Escherichia coli [5]): 256 µg/mL | MIC (Acinetobacter baumannii): 0.25 µg/mL | MIC (Staphylococcus aureus [6]): 0.25 µg/mL | MIC (Staphylococcus aureus [7]): 0.5 µg/mL | MIC (Escherichia coli [8]): 0.25 µg/mL | MIC (Enterococcus faecalis): 4 µg/mL | Activity (Staphylococcus aureus [9]): inactive | MIC (Staphylococcus aureus [10]): 0.25 µg/mL | Ratio (Staphylococcus aureus [11]): 64

CCn1cc(C(=O)O)c(=O)c2cc(F)c(N3CCN(CC(=O)c4nccs4)CC3)cc21
MIC (Pseudomonas aeruginosa [1]): 2 µg/mL | Ratio (Staphylococcus aureus [12]): 16 | MIC (Pseudomonas aeruginosa [2]): 4 µg/mL | MIC (Klebsiella pneumoniae [3]): 32 µg/mL | MIC (Staphylococcus aureus [4]): 4 µg/mL | MIC (Escherichia coli [5]): 64 µg/mL | MIC (Acinetobacter baumannii): 16 µg/mL | MIC (Staphylococcus aureus [6]): 1 µg/mL | MIC (Staphylococcus aureus [7]): 2 µg/mL | MIC (Escherichia coli [8]): 32 µg/mL | MIC (Enterococcus faecalis): 2 µg/mL | MIC (Staphylococcus aureus [10]): 4 µg/mL | Ratio (Staphylococcus aureus [11]): 4

COC(=O)CO/N=C(\CN1CCN(c2cc3c(cc2F)c(=O)c(C(=O)O)cn3C2CC2)CC1)c1nccs1
MIC (Escherichia coli [13]): 0.0625 µg/mL | MIC (Pseudomonas aeruginosa [1]): 0.25 µg/mL | Activity (DNA [14]): Active | hemolysis at 4 h [15]: < 3% | MIC (Pseudomonas aeruginosa [2]): 0.25 µg/mL | Activity (DNA [16]): Active | Activity [17]: Active | FIC (Staphylococcus aureus [18]): 0.5 | MIC (Klebsiella pneumoniae [3]): 0.25 µg/mL | MIC (Staphylococcus aureus [4]): 0.25 µg/mL | MIC (Escherichia coli [5]): 0.25 µg/mL | FIC (Staphylococcus aureus [19]): 1.5 | hemolysis at 4 h, 64 times MIC [20]: < 5% | Activity (DNA [21]): Active | Activity (Staphylococcus aureus [22]): Active | MIC (Acinetobacter baumannii): 0.25 µg/mL | MIC (Staphylococcus aureus [6]): 0.25 µg/mL | Activity (Staphylococcus aureus [23]): Active | Activity (Cell membrane [24]): Active | Activity [25]: Active | MIC (Staphylococcus aureus [7]): 0.25 µg/mL | MIC (Escherichia coli [8]): 1 µg/mL | Activity (Cell membrane [26]): Dose-Dependent Effect | MIC (Enterococcus faecalis): 0.25 µg/mL | MIC (Staphylococcus aureus [27]): 0.25 µg/mL | Activity (HEK-293T): > 90% | FIC (Klebsiella pneumoniae [28]): 0.3125 | Activity (Cell membrane [29]): Active | Activity (DNA [30]): Active | Activity (Staphylococcus aureus [31]): inactive | MIC (Staphylococcus aureus [10]): 0.25 µg/mL | Activity (Cell membrane [32]): Tde | Activity (Cell membrane [33]): Active | Activity (Erythrocyte): Non-Toxic | MIC (Staphylococcus aureus [34]): 0.125 µg/mL | MIC (Klebsiella pneumoniae [35]): 0.0625 µg/mL | Activity [36]: inactive | Activity (Staphylococcus aureus [37]): Active | FIC (Escherichia coli [38]): 0.3125 | Activity (DNA [39]): Active
